ChEMBL document CHEMBL4477241, “Structure-Activity Relationship Studies for Enhancer of Zeste Homologue 2 (EZH2) and Enhancer of Zeste Homologue 1 (EZH1) Inhibitors” (J Med Chem, 2016)

What was measured:
[1] = target: Histone-lysine N-methyltransferase EZH2 (Homo sapiens, UniProt O75530+Q15022+Q15910); test: Inhibition of EZH2 histone methyltransferase activity of EZH2/EED/SUZ12 protein complex (unknown origin) using histone H3 peptide as substrate (21 to 44 residues) in presence of [3H]-S-adenosylmethionine after 2 hrs by scintillation proximity assay
Sequence of Histone-lysine N-methyltransferase EZH2 (Q15910 whole entry, the tested form may be a part, one chain of several): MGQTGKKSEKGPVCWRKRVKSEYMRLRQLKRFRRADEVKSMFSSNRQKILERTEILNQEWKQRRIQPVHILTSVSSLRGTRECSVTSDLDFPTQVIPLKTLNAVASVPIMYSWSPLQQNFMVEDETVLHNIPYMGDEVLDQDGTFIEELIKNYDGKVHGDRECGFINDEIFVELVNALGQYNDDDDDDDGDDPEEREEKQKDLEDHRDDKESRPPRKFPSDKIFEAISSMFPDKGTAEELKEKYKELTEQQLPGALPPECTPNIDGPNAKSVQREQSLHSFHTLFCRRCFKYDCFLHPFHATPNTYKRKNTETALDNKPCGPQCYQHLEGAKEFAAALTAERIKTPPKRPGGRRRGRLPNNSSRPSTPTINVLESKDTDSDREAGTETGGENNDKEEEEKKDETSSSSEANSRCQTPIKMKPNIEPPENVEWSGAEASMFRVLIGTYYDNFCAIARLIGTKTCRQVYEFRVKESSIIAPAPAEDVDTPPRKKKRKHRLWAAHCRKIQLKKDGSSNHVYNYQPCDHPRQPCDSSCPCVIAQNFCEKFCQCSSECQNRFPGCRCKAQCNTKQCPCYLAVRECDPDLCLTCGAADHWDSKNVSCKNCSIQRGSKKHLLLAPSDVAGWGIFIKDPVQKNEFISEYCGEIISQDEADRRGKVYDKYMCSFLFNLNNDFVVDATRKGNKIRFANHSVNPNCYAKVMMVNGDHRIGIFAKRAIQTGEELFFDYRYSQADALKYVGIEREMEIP
Method in brief: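 20 nM EZH2 trimeric complex with 2 μM 3H-SAM and 1 μM biotinylated H3(21–44) in 20 mM Tris-HCl pH 8, 5 mM DTT, 0.01% Triton X-100. Incubated 1 h at 23 °C, quenched with guanidine hydrochloride, then 2 h streptavidin flash-plate capture. Activity scaled between no-compound and no-enzyme counts.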

[2] = target: T1, Histone-lysine N-methyltransferase EZH1 (Homo sapiens, UniProt Q92800); test: Inhibition of EZH1 histone methyltransferase activity of EZH1/EED/SUZ12/RBBP4/AEBP2 protein complex (unknown origin) using histone H3 peptide as substrate (21 to 44 residues) in presence of [3H]-S-adenosylmethionine after 2 hrs by scintillation proximity assay
T1 sequence (Q92800 whole entry): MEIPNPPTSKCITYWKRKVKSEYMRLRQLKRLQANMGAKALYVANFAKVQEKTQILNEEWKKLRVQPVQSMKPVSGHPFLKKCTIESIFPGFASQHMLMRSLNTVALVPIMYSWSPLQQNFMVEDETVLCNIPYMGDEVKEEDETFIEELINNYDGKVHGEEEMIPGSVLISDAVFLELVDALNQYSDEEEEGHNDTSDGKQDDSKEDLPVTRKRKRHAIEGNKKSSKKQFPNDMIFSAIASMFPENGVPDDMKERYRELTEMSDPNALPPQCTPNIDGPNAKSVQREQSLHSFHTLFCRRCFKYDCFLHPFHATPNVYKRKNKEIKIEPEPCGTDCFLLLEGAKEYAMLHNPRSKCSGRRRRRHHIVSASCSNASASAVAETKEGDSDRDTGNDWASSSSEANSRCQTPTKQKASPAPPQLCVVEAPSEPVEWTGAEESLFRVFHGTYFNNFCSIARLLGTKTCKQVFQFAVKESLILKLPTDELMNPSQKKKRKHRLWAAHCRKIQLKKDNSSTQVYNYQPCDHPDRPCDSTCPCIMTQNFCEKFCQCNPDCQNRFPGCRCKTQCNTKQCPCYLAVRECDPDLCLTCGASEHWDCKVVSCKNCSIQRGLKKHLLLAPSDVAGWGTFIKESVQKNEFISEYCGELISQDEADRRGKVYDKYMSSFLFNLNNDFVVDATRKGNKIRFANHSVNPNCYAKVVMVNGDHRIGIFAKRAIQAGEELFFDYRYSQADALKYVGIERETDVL
Method in brief: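 10 nM EZH1 pentameric complex with 4 μM 3H-SAM and 1 μM biotinylated H3(21–44) in 20 mM Tris-HCl pH 8, 5 mM DTT, 0.01% Triton X-100. Reaction run 1 h at 23 °C, stopped with guanidine hydrochloride, then captured 2 h on a streptavidin flash plate. Counts normalized to no-compound (100%) and no-enzyme (0%) controls.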

For `CCCc1cc(C)[nH]c(=O)c1CNC(=O)c1cc(Br)cc2c1cnn2C(C)C`, the IC50 [1] was 35 nM and the IC50 [2] was > 5000 nM.
